Experiments:
K562 = assay: Cytotoxicity against human K562 cells after 72 hrs by MTT assay; type: functional, cell-based; details: K562, 72 h
Summary of the method: (§1)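 Cells in RPMI-1640 were exposed to compound for 72 h, then given MTT and incubated a further 4 h at 37 °C. Formazan was dissolved in DMSO and absorbance read at 570 and 630 nm. Triplicate wells per point across three independent experiments. IC50 (50% inhibition of viability) was taken from concentration-response curves by linear regression, as the mean of three determinations.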

HCT-116 = assay: Cytotoxicity against human HCT116 cells after 72 hrs by MTT assay; type: functional, cell-based; details: HCT-116, 72 h; summary of the method: as §1
HeLa = assay: Cytotoxicity against human HeLa cells after 72 hrs by MTT assay; type: functional, cell-based; summary of the method: as §1
DU-145 (human) = assay: Cytotoxicity against human DU145 cells after 72 hrs by MTT assay; details: DU-145, 72 h
SGC-7901 (human) = assay: Cytotoxicity against human SGC7901 cells after 72 hrs by MTT assay; details: SGC-7901, 72 h

CCCNC(=S)N/N=C1\CC(c2ccc(O)cc2)Oc2cc(O)ccc21 (stereo not given)
IC50 (K562): 31 µM
IC50 (HCT-116): 54 µM
IC50 (HeLa): 40.2 µM
IC50 (DU-145 (human)): 31.2 µM
IC50 (SGC-7901 (human)): 74.7 µM

CC(C)NC(=S)N/N=C1\CC(c2ccc(O)cc2)Oc2cc(O)ccc21 (stereo not given)
IC50 (K562): 21.3 µM
IC50 (HCT-116): 38.2 µM
IC50 (HeLa): 68.1 µM
IC50 (DU-145 (human)): 35.2 µM
IC50 (SGC-7901 (human)): 60.4 µM

CCCCNC(=S)N/N=C1\CC(c2ccc(O)cc2)Oc2cc(O)ccc21 (stereo not given)
IC50 (K562): 17 µM
IC50 (HCT-116): 49.3 µM
IC50 (HeLa): > 100 µM
IC50 (DU-145 (human)): 50.8 µM
IC50 (SGC-7901 (human)): 57.7 µM

CC(C)(C)NC(=S)N/N=C1\CC(c2ccc(O)cc2)Oc2cc(O)ccc21 (stereo not given)
IC50 (K562): 8.9 µM
IC50 (HCT-116): 25.9 µM
IC50 (HeLa): 50 µM
IC50 (DU-145 (human)): 31 µM
IC50 (SGC-7901 (human)): 42.9 µM

CCCN(CCC)C(=S)N/N=C1\CC(c2ccc(O)cc2)Oc2cc(O)ccc21 (stereo not given)
IC50 (K562): 12.4 µM
IC50 (HCT-116): 41.9 µM
IC50 (HeLa): 75.3 µM
IC50 (DU-145 (human)): 32.2 µM
IC50 (SGC-7901 (human)): 62.1 µM

Oc1ccc(C2C/C(=N\NC(=S)N3CCCC3)c3ccc(O)cc3O2)cc1 (stereo not given)
IC50 (K562): 17.3 µM
IC50 (HCT-116): 52.3 µM
IC50 (HeLa): 65.2 µM
IC50 (DU-145 (human)): 37 µM
IC50 (SGC-7901 (human)): 51.7 µM

Oc1ccc(C2C/C(=N\NC(=S)N3CCCCC3)c3ccc(O)cc3O2)cc1 (stereo not given)
IC50 (K562): 13.7 µM
IC50 (HCT-116): 50.9 µM
IC50 (HeLa): 74.4 µM
IC50 (DU-145 (human)): 40 µM
IC50 (SGC-7901 (human)): 55.3 µM

Oc1ccc(C2C/C(=N\NC(=S)N3CCNCC3)c3ccc(O)cc3O2)cc1 (stereo not given)
IC50 (K562): 26.2 µM
IC50 (HCT-116): 79.4 µM
IC50 (HeLa): > 100 µM
IC50 (DU-145 (human)): 22.5 µM
IC50 (SGC-7901 (human)): > 100 µM

CN1CCN(C(=S)N/N=C2\CC(c3ccc(O)cc3)Oc3cc(O)ccc32)CC1 (stereo not given)
IC50 (K562): 23.1 µM
IC50 (HCT-116): 60.4 µM
IC50 (HeLa): 65.8 µM
IC50 (DU-145 (human)): 10.1 µM
IC50 (SGC-7901 (human)): 98.8 µM

Oc1ccc(C2C/C(=N\NC(=S)N3CCOCC3)c3ccc(O)cc3O2)cc1 (stereo not given)
IC50 (K562): 29.4 µM
IC50 (HCT-116): 63.5 µM
IC50 (HeLa): 76.3 µM
IC50 (DU-145 (human)): 52.2 µM
IC50 (SGC-7901 (human)): 84.5 µM

O=c1[nH]cc(F)c(=O)[nH]1 [FLUOROURACIL]
IC50 (K562): 45.4 µM
IC50 (HCT-116): 1.93 µM
IC50 (HeLa): 9.7 µM
IC50 (DU-145 (human)): 2.95 µM
IC50 (SGC-7901 (human)): 2.19 µM

O=C1C[C@@H](c2ccc(O)cc2)Oc2cc(O)ccc21 [LIQUIRTIGENIN]
IC50 (K562): > 100 µM
IC50 (HCT-116): 37.2 µM
IC50 (HeLa): > 100 µM
IC50 (DU-145 (human)): 92.4 µM
IC50 (SGC-7901 (human)): > 100 µM

— ChEMBL document CHEMBL1208677, “Synthesis and antitumor activity of liquiritigenin thiosemicarbazone derivatives” (Eur J Med Chem, 2010)
